D1 mod: allosterically modulates the human D1 dopamine receptor | P21728 | 58,000 tested, 5.9% active | B-score at 10 µM | HEK293 D1, CRE-luciferase, dopamine EC30 potentiation; actives deviate in either direction;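 active = luminescence count or its row- and column-corrected plate score outside the 99.7% band of the plate's sample wells, on either side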
HePTP inh: blocks human HePTP tyrosine phosphatase; P35236; 110,000 tested, 0.64% active; recombinant HePTP phosphatase activity, OD absorbance; inhibition, % at 20 µM; AID 521; in the data active = inhibition above about 50%
M1 antag: M1 muscarinic receptor (rat) antagonism. P08482. 64,000 tested, 3.4% active. CHO-M1 cells, Fluo-4 calcium, ACh EC80 antagonist mode; stronger effect = lower value. B-score at 10 µM;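 active = calcium fluorescence response, raw or row-and-column corrected B-score, differing from the plate sample mean either way at a set confidence level, mostly lower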
M1 ag: agonists of M1 muscarinic receptor; CHO-M1 cells, Fluo-4 calcium fluorescence, agonist mode; stronger effect = higher value; B-score at 10 µM; 64,000 tested, 3% active;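 active = fluorescence rise, raw or as B-score row- and column-corrected plate score, outside the 99.7% band of its plate's samples, either direction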
RORa activator: activates the human nuclear receptor RORA; P35398; CHO-K1 Gal4-RORA LBD luciferase reporter, luminescence; percent increase over mock-subtracted basal signal; activation, % at 10 µM; 65,000 tested, 1.5% active;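 active = activation above the mean of all tested compounds plus 3 SD, cut at about 49% in these data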
Target sequence (P35398 whole entry, looked up, the tested form may be a part): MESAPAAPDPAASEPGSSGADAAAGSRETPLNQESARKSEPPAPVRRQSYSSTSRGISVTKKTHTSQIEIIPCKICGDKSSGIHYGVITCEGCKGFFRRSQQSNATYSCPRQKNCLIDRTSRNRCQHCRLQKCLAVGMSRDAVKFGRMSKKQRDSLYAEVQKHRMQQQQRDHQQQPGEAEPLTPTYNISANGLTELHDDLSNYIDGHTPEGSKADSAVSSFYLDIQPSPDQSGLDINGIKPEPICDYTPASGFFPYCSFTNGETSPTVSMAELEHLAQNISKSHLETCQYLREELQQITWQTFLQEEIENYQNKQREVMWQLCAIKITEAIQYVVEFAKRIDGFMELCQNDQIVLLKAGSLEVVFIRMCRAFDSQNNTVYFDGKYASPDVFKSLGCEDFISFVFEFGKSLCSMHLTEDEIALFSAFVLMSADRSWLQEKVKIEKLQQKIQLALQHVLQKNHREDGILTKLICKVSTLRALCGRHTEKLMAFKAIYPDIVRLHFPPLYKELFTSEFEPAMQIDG
SF1 activator: activates the human nuclear receptor SF-1; Q13285; CHO-K1 Gal4-SF-1 LBD luciferase reporter; % increase over DMSO SF-1-specific signal; activation, % at 10 µM; 65,000 tested, 1.9% active;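 active = activation above the mean activation of all tested compounds plus 3 SD, cut at about 50% in these data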
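Compound – one dose, 10 µM compound, 1% DMSO · Test system – transient Gal4-SF-1 LBD reporter, CHO-K1 · Input – 4,000 cells in each well · Read-out basis – percent activation relative to DMSO median and mock-transfected background · Replicates – single measurement per compound · Technique – steady-glow luciferase luminescence, read after 15 min reagent incubation · Timing – 20 h compound treatment, 37 °C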
M1 antag conf: confirmation of rat M1 muscarinic receptor antagonists | shares compounds with M1 antag | CHO-M1 cells, Fluo-4 calcium, ACh EC80 antagonism; stronger effect = lower value | calcium response (max-min fluorescence) at 10 µM | 1,700 tested, 43% active | AID 677;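 active = calcium response below the same-plate mean of wells given acetylcholine alone at its 80%-effect dose, minus 3 SD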
mGluR4 antag: selectivity test for M1 antagonists: human mGluR4 receptor; shares compounds with M1 antag; CHO-mGluR4 calcium flux, Fluo-4 fluorescence, glutamate EC80; stronger effect = lower value; fluorescence response (max-min) at 10 µM; 1,700 tested, 0.9% active; AID 678;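 active = fluorescence response below the plate's average for near-maximal glutamate wells, less 3 SD of those wells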;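 also: raw unnormalized fluorescence span taken in the window right after glutamate addition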
Of the large screens only hits and unclear results are named; the others gave an inactive call (follow-up assays come after a bar, where shown). Shown are actives, neighbours in structure and some others; about 8.2% of the full set was active somewhere.

CCCc1cc(=O)[nH]c(SCC(=O)c2cc(C)n(CCOC)c2C)n1	M1 antag -3.6 | M1 antag conf inactive | mGluR4 antag inactive
COc1cccc(C2C(C(C)=O)=C(O)C(=O)N2CC2CCCO2)c1 (stereo not drawn)	none (no result: D1 mod, M1 antag, M1 ag, RORa activator, SF1 activator)
Cc1ccc2[nH]c3c(N4CCCCCC4)ncnc3c2c1	M1 antag -2.74 (no result: D1 mod) | M1 antag conf 387 | mGluR4 antag 178
COc1ccc(OC)c(NC(=O)CSc2nnc(CNC(=O)COc3ccc(Cl)cc3)o2)c1	none
COC(=O)c1ccc(C(C(=O)NCc2ccccc2)N(Cc2ccco2)C(=O)c2cnccn2)cc1 (stereo not drawn)	none
Cc1cc(OCC(=O)Nc2ccc(S(=O)(=O)N3CCN(C)CC3)cc2)cc(C)c1Cl	D1 mod -6.46, M1 antag -1.74 | M1 antag conf 377 | mGluR4 antag inactive
CC1CCN(CCCNC(=O)c2coc3nc4ccccc4nc23)CC1	M1 antag -4.8 | M1 antag conf 390 | mGluR4 antag inactive
CC1CCCN(CCCNC(=O)c2coc3nc4ccccc4nc23)C1 (stereo not drawn)	M1 antag -1.8 | M1 antag conf 365 | mGluR4 antag inactive
COc1ccc(C2NC(=O)NC(C)=C2C(=O)OCc2ccccc2)cc1OC (stereo not drawn)	none (no result: D1 mod, M1 antag, M1 ag, RORa activator, SF1 activator)
CC(=O)c1ccc(NC(=O)c2cccnc2)cc1	none (no result: D1 mod, M1 antag, M1 ag, RORa activator, SF1 activator)
C[n+]1ccc(/C=C/c2ccc3c(c2)OCO3)cc1	none (no result: D1 mod, M1 antag, M1 ag, RORa activator, SF1 activator)
O=C(Nc1cccc(NC(=O)c2ccccc2Cl)c1)c1ccc2c(c1)OCCO2	none (no result: D1 mod, M1 antag, M1 ag, RORa activator, SF1 activator)
Cc1ccc(C2C=C(c3ccccc3OC(F)F)Nc3ncnn32)cc1 (stereo not drawn)	none (no result: D1 mod)
CCOC(=O)/C=C1\Nc2ccccc2SC1=O	none
Cc1ccc(C)c(-c2nc3ccc(N)cc3[nH]2)c1	none
O=C1CC(c2ccco2)Cc2nc(N3CCN(Cc4ccc5c(c4)OCO5)CC3)ncc21 (stereo not drawn)	M1 antag -1.88 | M1 antag conf 509 | mGluR4 antag inactive
Cn1c(NCc2ccccc2)nc2c1c(=O)n(Cc1ccc(Br)cc1)c(=O)n2C	none (no result: D1 mod)
COC(=O)c1ccc(CSc2ccc3nnc(-c4cccc(F)c4)n3n2)o1	M1 antag -9.2 | M1 antag conf 216 | mGluR4 antag inactive
Cn1c(=O)c2c(nc(CN3CCC(C(N)=O)CC3)n2Cc2c(Cl)cccc2Cl)n(C)c1=O	M1 antag -4.1 | M1 antag conf inactive | mGluR4 antag inactive
Cc1ccc(-c2nnc(-c3cccc(Br)c3)o2)cc1	none
CC(C)(C)SCCNS(=O)(=O)c1ccc(F)cc1	none
CC(C)(C)Nc1ncnc2c1cnn2-c1ccccc1	none (no result: D1 mod)
CCN1CCN(Cc2nc3c(c(=O)n(C)c(=O)n3C)n2Cc2cccc3ccccc23)CC1	M1 antag -2.8 (no result: HePTP inh) | M1 antag conf inactive | mGluR4 antag inactive
COc1ccccc1OCc1nc(Cc2ccc(Cl)cc2)no1	none
Cc1ccc(C2CC(=O)c3cnc(N4CCN(c5ccccc5)CC4)nc3C2)cc1 (stereo not drawn)	M1 antag -5.81 | M1 antag conf inactive | mGluR4 antag inactive
CCn1c(CNc2ccccc2Cl)nnc1SCCN1CCCCC1	M1 antag -4.42 | M1 antag conf 271 | mGluR4 antag inactive
Cc1cccc(NC(=O)C2CCN(S(=O)(=O)c3cccs3)CC2)n1	M1 antag -2.9 (no result: D1 mod) | M1 antag conf inactive | mGluR4 antag inactive
COc1ccc(O)c(CN2CCN(C/C=C/c3ccccc3)CC2)c1	M1 antag -11 (no result: D1 mod) | M1 antag conf 454 | mGluR4 antag inactive
COc1ccccc1N=c1oc2cc(O)ccc2cc1C(=O)NCC1CCCO1 (stereo not drawn)	none
CN1CCC(N(C)CC(=O)Nc2cccc(Oc3ccccc3)c2)CC1	M1 antag -2.8 | M1 antag conf 454 | mGluR4 antag inactive
O=C(c1ccc(F)cc1)N1CCN(Cc2ccccc2Cl)CC1	none (no result: D1 mod, M1 antag, M1 ag, RORa activator, SF1 activator)
CN(C(=O)c1cc2sccc2n1C)C1CCCCC1	M1 antag -3.23 | M1 antag conf inactive | mGluR4 antag inactive

Screening results (PubChem)
